IDH1 R132H inh – IDH1 R132H (human) inhibition | O75874 | IDH1 R132H reductase, diaphorase/resazurin fluorescence, 60 min | inhibition, % at 10 µM | 0.18% of 70,000 active | AID 624101; in the data active means inhibition above about 34%; inconclusive means no clear call, values can overlap the other calls; inactive means below about 11%
Target sequence (O75874 whole entry R132H): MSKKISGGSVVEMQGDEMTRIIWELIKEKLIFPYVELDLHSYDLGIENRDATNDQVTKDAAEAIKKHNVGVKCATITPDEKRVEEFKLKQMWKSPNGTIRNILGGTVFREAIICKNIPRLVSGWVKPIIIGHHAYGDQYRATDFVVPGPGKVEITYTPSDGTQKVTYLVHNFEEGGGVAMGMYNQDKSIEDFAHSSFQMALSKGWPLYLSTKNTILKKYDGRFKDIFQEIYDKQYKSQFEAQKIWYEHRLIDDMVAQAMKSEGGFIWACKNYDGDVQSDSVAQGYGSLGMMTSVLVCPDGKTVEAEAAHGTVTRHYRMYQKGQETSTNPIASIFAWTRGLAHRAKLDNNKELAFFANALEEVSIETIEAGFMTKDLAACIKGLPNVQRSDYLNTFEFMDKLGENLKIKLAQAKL
KDM4C inh – blocks human GASC-1 (KDM4C) demethylase activity. Q9H3R0. GST-KDM4C 2-372, H3K9me3 peptide, LANCE TR-FRET. inhibition, % at 12.5 µM. 0.15% of 96,000 active;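 active means mean replicate inhibition above about 25%, with at least 55% of replicates also reaching it, limit read from the data, passing the limit was not always enough; inconclusive means only one of those two conditions met; inactive means neither condition met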
Target sequence (Q9H3R0 2-372 limits assumed): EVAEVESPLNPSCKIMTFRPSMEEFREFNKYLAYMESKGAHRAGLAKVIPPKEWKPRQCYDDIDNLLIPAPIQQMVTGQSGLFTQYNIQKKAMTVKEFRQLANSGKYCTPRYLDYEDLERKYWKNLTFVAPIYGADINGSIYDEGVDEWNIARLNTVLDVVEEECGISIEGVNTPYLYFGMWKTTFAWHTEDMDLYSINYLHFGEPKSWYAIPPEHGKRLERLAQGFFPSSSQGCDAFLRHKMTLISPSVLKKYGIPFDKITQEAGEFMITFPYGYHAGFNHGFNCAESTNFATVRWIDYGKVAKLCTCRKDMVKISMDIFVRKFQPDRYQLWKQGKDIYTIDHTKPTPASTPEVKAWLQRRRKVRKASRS
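reagent = H3K9me3 peptide substrate, Fe(II), 2-oxoglutarate | system = GST-tagged GASC-1 (JMJD2C) catalytic fragment, aa 2-372 | amount = enzyme final amount 10 nM | read-out = Fall in 671/618 emission ratio as inhibition | medium = HEPES buffer, pH 7.5, plus ascorbate | schedule = 30 min reaction, 60 min detection, RT | measured by = LANCE TR-FRET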
T cruzi growth-1 – inhibitors of T. cruzi proliferation. T. cruzi beta-gal in NIH3T3, GalScreen luminescence, 90 h. inhibition, % at 8.34 µM. 5.9% of 77,000 active. AID 624255;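 active means mean inhibition above about 93%, with at least 55% of replicates each passing it, limit read from the data, passing the limit was not always enough; inconclusive means only one of those two conditions holds; inactive means neither condition holds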
Pf Dd2 inh – inhibitors of Plasmodium falciparum Dd2 growth. AID 1159554. P. falciparum Dd2 growth, SYBR Green, 72 h; hits give low values. activity change, % at 10 µM. 2.3% of 94,000 active; in the data active means activity change below about -80%; inconclusive means no clear call, values can overlap the other calls
T cruzi growth-2 – inhibitors of T. cruzi proliferation. shares compounds with T cruzi growth-1. T. cruzi beta-gal in NIH3T3, GalScreen luminescence, 90 h. inhibition, % at 8.35 µM. 72% of 5,600 active. AID 651739;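 active means mean replicate inhibition above about 95% and at least 55% of replicates individually reaching it, limit read from the data; inconclusive means only one of the two criteria is met; inactive means neither criterion is met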
T cruzi growth-3 – Trypanosoma cruzi proliferation inhibition | shares compounds with T cruzi growth-1 | T. cruzi beta-gal in NIH3T3, GalScreen luminescence, 90 h | inhibition, % at 2.09 µM | 21% of 5,600 active | AID 651740;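 active means mean inhibition above about 95%, with at least 55% of replicates also reaching it, limit read from the data; inconclusive means meets just one of the two conditions; inactive means meets neither condition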
NIH3T3 tox – cytotoxicity in mouse NIH/3T3 fibroblasts. 14% of 5,600 active. NIH/3T3 viability, CellTiter-Glo ATP luminescence, 90 h. shares compounds with T cruzi growth-1. cytotoxicity (signal decrease), % at 8.35 µM;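 active means mean signal decrease across replicates above about 35% based on untreated-well scatter, with enough replicates individually passing, limit read from the data; inconclusive means no rule stated though some were filed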
NIH3T3 tox 2 – cytotoxicity in mouse NIH/3T3 fibroblasts. shares compounds with T cruzi growth-1. NIH/3T3 viability, CellTiter-Glo ATP luminescence, 90 h. 56% of 5,600 active. inhibition, % at 24.9 µM;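 active means mean loss of cell viability signal at or above a set limit, and enough replicates individually reaching it; inconclusive means meets only the mean limit or only the replicate share; inactive means meets neither condition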
Each line names hits and unclear results; the compound was inactive in the other large screens (follow-up assays come after a bar, where shown); ! = not active in a repeat. The list is not random: actives were taken first. Their share in the collection is about 5.8%.

C[C@@H]1CN([C@H](C)CO)S(=O)(=O)c2ccc(C3=CCCCC3)cc2O[C@@H]1CN(C)S(=O)(=O)c1ccc(F)cc1	T cruzi growth-1 119.3 (no result: IDH1 R132H inh) | T cruzi growth-2 101.1 | T cruzi growth-3 106.8 | NIH3T3 tox inactive | NIH3T3 tox 2 61.2
Cc1ccc(C)c(NC(=O)c2ccc(OCC(=O)Nc3cc(C(F)(F)F)ccc3Cl)cc2)c1	none (no result: KDM4C inh, T cruzi growth-1, Pf Dd2 inh)
C[C@@H]1CCCCO[C@@H](CN(C)Cc2ccccc2)[C@H](C)CN([C@@H](C)CO)C(=O)c2cc(NS(=O)(=O)c3ccc(Cl)cc3)ccc2O1	T cruzi growth-1 109.8 (no result: IDH1 R132H inh) | T cruzi growth-2 101.5 | T cruzi growth-3 inactive | NIH3T3 tox inactive | NIH3T3 tox 2 100.3
C[C@@H]1CN([C@@H](C)CO)S(=O)(=O)c2ccc(-c3ccncc3)cc2O[C@@H]1CN(C)Cc1cncnc1	none
C[C@@H]1CN([C@H](C)CO)C(=O)c2cc(NC(=O)C3CCCCC3)ccc2O[C@@H](C)CCCCO[C@H]1CN(C)Cc1ccc(C(F)(F)F)cc1	T cruzi growth-1 inconclusive, Pf Dd2 inh inconclusive (no result: IDH1 R132H inh) | T cruzi growth-2 100.7 | T cruzi growth-3 109.1 | NIH3T3 tox inactive | NIH3T3 tox 2 49.4
C[C@@H]1CN([C@@H](C)CO)C(=O)c2cc(C#CCN(C)C)cnc2O[C@H]1CN(C)Cc1ccc(-c2ccccc2)cc1	T cruzi growth-1 102 | T cruzi growth-2 109 | T cruzi growth-3 116! | NIH3T3 tox 40 | NIH3T3 tox 2 104
Cc1cccc(OCC(=O)Nc2ccc(Cl)c(-c3nc4ccccc4o3)c2)c1	none (no result: KDM4C inh, T cruzi growth-1, Pf Dd2 inh)
O=C(CN1CCOCC1)N1CCCCN2[C@H](C1)[C@H](c1ccc(C#Cc3ccccc3)cc1)[C@@H]2CO	none (no result: IDH1 R132H inh)
O=S(=O)(Cc1ccccc1)N1CCCCN2[C@H](CO)[C@H](c3ccc(-c4ccc(F)cc4)cc3)[C@@H]2C1	T cruzi growth-1 100 (no result: IDH1 R132H inh) | T cruzi growth-2 99 | T cruzi growth-3 inactive | NIH3T3 tox inactive | NIH3T3 tox 2 105
Cc1noc(C)c1S(=O)(=O)N(C)C[C@H]1OCCCC[C@@H](C)Oc2ccc(NS(=O)(=O)c3ccc(Cl)cc3)cc2C(=O)N([C@@H](C)CO)C[C@H]1C	T cruzi growth-1 108 (no result: IDH1 R132H inh) | T cruzi growth-2 102 | T cruzi growth-3 100 | NIH3T3 tox inactive | NIH3T3 tox 2 26
C[C@@H]1CN([C@@H](C)CO)S(=O)(=O)c2ccc(C3=CCCC3)cc2O[C@@H]1CN(C)C(=O)c1ccccc1	T cruzi growth-1 100 | T cruzi growth-2 114 | T cruzi growth-3 inactive | NIH3T3 tox inactive | NIH3T3 tox 2 inactive
OCc1ccc(-c2ccncc2)cc1	none (no result: KDM4C inh, T cruzi growth-1, Pf Dd2 inh)
O=C(C[C@@H]1C[C@H]2c3cc(NC(=O)Nc4ccccc4)ccc3O[C@H]2[C@H](CO)O1)NCc1cccc(F)c1	T cruzi growth-1 104 | T cruzi growth-2 inactive | T cruzi growth-3 inactive | NIH3T3 tox inactive | NIH3T3 tox 2 inactive
C[C@H]1CCCCO[C@H](CN(C)Cc2ccc(C(F)(F)F)cc2)[C@@H](C)CN([C@@H](C)CO)C(=O)c2cc(NC(=O)Nc3cccc4ccccc34)ccc2O1	T cruzi growth-1 inconclusive (no result: IDH1 R132H inh) | T cruzi growth-2 97 | T cruzi growth-3 109 | NIH3T3 tox inactive | NIH3T3 tox 2 inactive
C/C=C/c1ccc([C@H]2[C@@H](CO)N(c3nc(CC)cs3)[C@H]2C#N)cc1	T cruzi growth-1 101 (no result: IDH1 R132H inh) | T cruzi growth-2 inactive | T cruzi growth-3 inactive | NIH3T3 tox inactive | NIH3T3 tox 2 26
Cc1ccc(S(=O)(=O)N(C)C[C@H]2OCCCC[C@@H](C)Oc3ccc(NS(=O)(=O)c4cccs4)cc3C(=O)N([C@@H](C)CO)C[C@@H]2C)cc1	T cruzi growth-1 inconclusive | T cruzi growth-2 107 | T cruzi growth-3 inactive | NIH3T3 tox inactive | NIH3T3 tox 2 inactive
C[C@H](CO)N1C[C@H](C)[C@@H](CN(C)Cc2ccccc2)Oc2cc(C3=CCCCC3)ccc2S1(=O)=O	T cruzi growth-1 115.6 | T cruzi growth-2 100.5 | T cruzi growth-3 101.1 | NIH3T3 tox 45.5 | NIH3T3 tox 2 105.0
O=C(N/N=C/c1cccc(B(O)O)c1)c1ccccn1	none (no result: KDM4C inh, T cruzi growth-1, Pf Dd2 inh)
CC(C)CC#Cc1ccc2c(c1)O[C@H](CN(C)Cc1ccccn1)[C@@H](C)CN([C@@H](C)CO)S2(=O)=O	T cruzi growth-1 132 | T cruzi growth-2 97 | T cruzi growth-3 114 | NIH3T3 tox inactive | NIH3T3 tox 2 105
C[C@H](CO)N1C[C@H](C)[C@@H](CN(C)C(=O)Nc2ccccc2)OCCCC[C@H](C)Oc2ccc(NS(=O)(=O)c3ccc(Cl)cc3)cc2C1=O	none (no result: IDH1 R132H inh)
Cc1ccc(S(=O)(=O)N(C)C[C@@H]2OCCCC[C@@H](C)Oc3ccc(NS(=O)(=O)c4cccs4)cc3C(=O)N([C@H](C)CO)C[C@@H]2C)cc1	none (no result: IDH1 R132H inh)
Cc1coc(C)c1C(=O)CC1(O)C(=O)N(CCc2ccccc2)c2ccc(Cl)cc21 (stereo not given)	none (no result: KDM4C inh, T cruzi growth-1, Pf Dd2 inh)
CCCc1nnc2n1N=C(c1ccc(Br)cc1)CS2	none (no result: KDM4C inh, T cruzi growth-1, Pf Dd2 inh)
COc1ccc(CN(C)C[C@@H]2OCCCC[C@@H](C)Oc3ccc(NC(=O)Nc4ccc(OC)cc4)cc3C(=O)N([C@H](C)CO)C[C@@H]2C)cc1	none (no result: KDM4C inh)
CN(C)C(=O)c1ccc(-c2ccc([C@@H]3[C@@H](CO)N4CCCCN(C(=O)C5CCC5)C[C@@H]34)cc2)cc1	none (no result: IDH1 R132H inh, KDM4C inh)
C[C@H](CO)N1C[C@H](C)[C@@H](CN(C)C(=O)Nc2cccc3ccccc23)Oc2c(NC(=O)Nc3ccc(C(F)(F)F)cc3)cccc2C1=O	T cruzi growth-1 97 (no result: IDH1 R132H inh) | T cruzi growth-2 104 | T cruzi growth-3 inactive | NIH3T3 tox inactive | NIH3T3 tox 2 103
Cc1ccc(-c2ccc([C@@H]3[C@@H](CO)N4CCCCN(S(=O)(=O)c5cccc(C)c5)C[C@H]34)cc2)cc1	T cruzi growth-1 106.8 (no result: IDH1 R132H inh, KDM4C inh) | T cruzi growth-2 100.9 | T cruzi growth-3 115.2 | NIH3T3 tox 53.8 | NIH3T3 tox 2 104.3
COc1ccc2c3c(n(C)c2c1)[C@H](CO)N(CC1CC1)CC31CCN(C(C)=O)CC1	none (no result: IDH1 R132H inh, KDM4C inh, T cruzi growth-1)
CCCNC(=O)N(C)C[C@H]1Oc2cc(C#Cc3cccc(F)c3)ccc2S(=O)(=O)N([C@@H](C)CO)C[C@H]1C	KDM4C inh inconclusive, T cruzi growth-1 114 | T cruzi growth-2 102 | T cruzi growth-3 105 | NIH3T3 tox inactive | NIH3T3 tox 2 51
C[C@@H]1CN([C@@H](C)CO)S(=O)(=O)c2ccc(C#CC3CC3)cc2O[C@H]1CN(C)Cc1ccccc1	T cruzi growth-1 120 | T cruzi growth-2 95 | T cruzi growth-3 inactive | NIH3T3 tox 50 | NIH3T3 tox 2 106

Screening data from PubChem BioAssay.
